This is an account of results in ChEMBL document CHEMBL1144849, “Latrunculin A and its C-17-O-carbamates inhibit prostate tumor cell invasion and HIF-1 activation in breast tumor cells” (J Nat Prod, 2008).

Experiment [1] concerns PC-3M. As to the kind of experiment: Antimetastatic activity in human PC3M cells expressing calcitonin assessed as decreased cell disaggregation by spheroid disaggregation assay. The class given is functional, cell-based. In short, it runs like this:
(§1)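 Spheroids grown from PC-3M-CT+ single-cell suspension (5×10^4/mL, serum-free RPMI 1640) on low-attachment plates rocked at 37 °C for 2 days, reaching 150–300 μm (~4×10^4 cells). One spheroid per ECM-coated well in serum-free medium, t=0 set at 1 h after plating. Photographed, cultured 48 h at 37 °C, fixed, Diff-Quik stained, migration diameter measured by micrometer minus initial diameter. Reported as percent increase in surface area.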

For experiment [2], the system named is PC-3M. As to the kind of experiment: Antimetastatic activity in human PC3M cells expressing calcitonin assessed as decreased cell migration by spheroid disaggregation assay. The class given is functional, cell-based. Put shortly: as §1
Experiment [3] deals with T1, Hypoxia inducible factors; HIF-1-alpha, HIF-2-alpha (Homo sapiens, UniProt Q16665+Q99814). In words: Inhibition of hypoxia-induced HIF1 activation in human T47D cells at 30 uM by cell based reporter gene assay. Put shortly:
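Transfected T47D luciferase reporter assay. Compound-treated cells exposed to hypoxia (5% CO2/1% O2/94% N2), normoxia, or 10 μM 1,10-phenanthroline as hypoxia mimetic, then luciferase activity read. Constitutive pGL3 control reporter run alongside.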

Experiment [4] relates to T47D. In words: Cell viability in human T47D cells at 30 uM by SRB method. The class given is functional. In short, it runs like this: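 T47D cells in DMEM/F12 with 10% FCS plated at 30,000/well and left overnight at 37 °C. Compound added, 30 min preincubation, then 16 h (or 48 h) treatment at 37 °C, hypoxic (1% O2) or normoxic.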
(In general: The SRB assay estimates cell density from bound dye.)

In experiment [5] the test system is PC-3M. In words: Antimetastatic activity in human PC3M cells expressing calcitonin assessed as shrinkage of actin fibers at 50 nM by Matrigel barrier assay. The experiment is classed as functional, cell-based.
Experiment [6] relates to PC-3M. As to the kind of experiment: Antimetastatic activity in human PC3M cells expressing calcitonin assessed as inhibition calcitonin-induced invasion at 100 nM by Matrigel barrier assay. The experiment is classed as functional, cell-based. Put shortly:
(§2)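 PC-3M-CT+ cells serum-starved 24 h, then 25×10³ cells seeded in the upper insert of Matrigel invasion chambers. Lower chamber held 90% basal RPMI plus 10% conditioned medium from cells expressing active Gαs. After 24 h, non-invaders were removed and the insert underside stained with Diff Quick. Cells counted in ≥6 fields at 100×, corrected for growth rate. Triplicate, repeated twice, mean ± SEM.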

In experiment [7] the test system is PC-3M. As to the kind of experiment: Antimetastatic activity in human PC3M cells expressing calcitonin assessed as inhibition of invasion at 100 nM by Matrigel barrier assay. The experiment is classed as functional, cell-based. In short, it runs like this:
as §2

The subject of experiment [8] is PC-3M. In words: Antimetastatic activity in human PC3M cells expressing calcitonin assessed as inhibition calcitonin-induced reorganization of actin fibers at 50 nM by Matrigel barrier assay. The class given is functional, cell-based.
Experiment [9] can be described thus: Cytotoxicity against human PC3M cells. The class given is functional, PC-3M.
A short description of experiment [10]: Antimetastatic activity in human PC3M cells expressing calcitonin assessed as decreased cell disaggregation at 500 nM by spheroid disaggregation assay relative to control. The class given is functional, PC-3M. In short, it runs like this: (§3)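 Single PC-3M-CT+ spheroids (150–300 μm, ~4×10⁴ cells, grown 2 days on a rocking shaker in serum-free RPMI) placed on ECM-coated wells in serum-free medium. t = 0 set 1 h after plating. Cultured 48 h at 37 °C, then fixed and Diff-Quik stained. Migration diameter measured by micrometer minus initial spheroid diameter. Reported as average percent increase in surface area.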

The nature of experiment [11]: Antimetastatic activity in human PC3M cells expressing calcitonin assessed as decreased cell migration at 500 nM by spheroid disintegration assay relative to control. The class given is functional, PC-3M. Put shortly: as §3
The target of experiment [12] is T1, Hypoxia inducible factors; HIF-1-alpha, HIF-2-alpha. In words: Inhibition of hypoxia-induced HIF1 activation in human T47D cells by cell based reporter gene assay. Put shortly:
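T47D cells transfected with an HIF-1 luciferase reporter, treated with compound and exposed to hypoxia (5% CO₂/1% O₂/94% N₂) versus normoxia (5% CO₂/95% air). Luciferase activity measured.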
Background: A reporter such as luciferase makes a cellular process visible.

Experiment [13] shares this target. As to the kind of experiment: Inhibition of 1,10-phenanthroline-induced HIF1 activation in human T47D cells by cell based reporter gene assay. In short, it runs like this:
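T47D cells transfected with an HIF-1 luciferase reporter, treated with compound and stimulated with 10 μM 1,10-phenanthroline as a hypoxia mimetic. Luciferase activity measured.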

Calls of active or inactive are those of the source. The rule behind the calls is not given here.

The term inhibition denotes the percentage by which the read-out fell short of the control. Lower therefore signals a response near the control. Consider `C/C1=C/C(=O)O[C@@H]2C[C@@H](CC[C@H](C)/C=C\C=C\CC1)O[C@@](OC(=O)NCCBr)([C@@H]1CSC(=O)N1)C2`, for which the outcome in experiment [1] and in experiment [2] was inactive. Besides, the inhibition in experiment [3] was under 50%. Also, the Activity in [4] is reported as under 20%.

On to `C/C1=C/C(=O)O[C@@H]2C[C@@H](CC[C@H](C)/C=C\C=C\CC1)O[C@@](OC(=O)NCCCl)([C@@H]1CSC(=O)N1)C2`, for which the result in experiment [1] and in experiment [2] was inactive. Besides, the inhibition in [3] is under 50%. Moreover, the Activity in [4] is given as under 20%.

As a reminder, the IC50 is the concentration at which inhibition is half-maximal. Regarding `C/C1=C/C(=O)O[C@@H]2C[C@@H](CC[C@H](C)/C=C\C=C\CC1)O[C@@](O)([C@@H]1CSC(=O)N1)C2` [LATRUNCULIN A], the outcome in experiment [5], in experiment [6], in [7] and in experiment [8] was Active. In addition, the Activity in experiment [9] was 500 nM; in experiment [4], under 20%. The Fold change in [10] and in [11] was 3 in each case. The IC50 amounted to 6.7 µM in experiment [12] and 25 µM in experiment [13].

For `C/C1=C/C(=O)O[C@@H]2C[C@@H](CC[C@H](C)/C=C\C=C\CC1)O[C@@](OC(=O)NCc1ccccc1)([C@@H]1CSC(=O)N1)C2`, the Activity result in [1] is “Dose-dependent effect”; in experiment [2] it was “Dose-dependent effect”; in experiment [4] it was under 20%. This compound also had an IC50 in experiment [12] of 29 µM.

As for `C/C1=C/C(=O)O[C@@H]2C[C@@H](CC[C@H](C)/C=C\C=C\CC1)O[C@@](OC(=O)NCCCCl)([C@@H]1CSC(=O)N1)C2`, the Activity result in [1] was “Dose-dependent effect”; in [2], “Dose-dependent effect”; in experiment [4] it was under 20%. Besides, the inhibition in experiment [3] was under 50%.

Consider `C/C1=C/C(=O)O[C@@H]2C[C@@H](CC[C@H](C)/C=C\C=C\CC1)O[C@@](OC(=O)Nc1ccccc1)([C@@H]1CSC(=O)N1)C2`, for which the Activity result in experiment [1] was “Dose-dependent effect”; in experiment [2], “Dose-dependent effect”; in [4], under 20%. The compound further yielded an inhibition in experiment [3] of under 50%.
